# HSF1 inh: HSF1 inhibition; NIH3T3-HGL HSE-luciferase, MG132-induced, luminescence 8 h; stronger effect = lower value; hit rate 0.77% among 300,000; activity change, negative = inhibition, % at 7.5 µM (by protocol);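 active means more than half of replicate wells show activity change below -50%, luminescence cut by over half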;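 further: luciferase reports HSF-1 transcriptional activity via heat shock element; 0% = median of DMSO wells and -100% = zero luminescence signal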
# HSF1 activator: increases HSF-1 driven luciferase reporter signal. NIH3T3-HGL HSF-1 luciferase reporter, MG132, 8 h; 100% = twice DMSO control signal. activation, % at 9 µM. hit rate 1.7% among 300,000;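 active means mean replicate activation of at least 50% with a set share of replicates each reaching 50%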;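 further: 0% = median of the neutral control wells and 100% = twice that signal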
# CHT inh: inhibits the human high affinity choline transporter | B-score at 10 µM | AID 488975 | hit rate 0.86% among 310,000 | CHT-expressing cells, membrane potential dye, choline response; stronger effect = lower value | Q9GZV3;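 active means B-score over 3 SD under the library average, and starting fluorescence ratio not unusually high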;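 further: choline stimulus applied at its EC90 after an EC20 pre-addition; B-score computed on integrated fluorescence ratio after choline addition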
# PHOSPHO1 inh: blocks human PHOSPHO1 phosphatase activity | Q8TCT1 | AID 1565 | hit rate 1.1% among 290,000 | recombinant PHOSPHO1, absorbance phosphatase assay | inhibition, % at 13.3 µM; in the data active means inhibition above about 60%
# Target sequence (Q8TCT1 whole entry, looked up): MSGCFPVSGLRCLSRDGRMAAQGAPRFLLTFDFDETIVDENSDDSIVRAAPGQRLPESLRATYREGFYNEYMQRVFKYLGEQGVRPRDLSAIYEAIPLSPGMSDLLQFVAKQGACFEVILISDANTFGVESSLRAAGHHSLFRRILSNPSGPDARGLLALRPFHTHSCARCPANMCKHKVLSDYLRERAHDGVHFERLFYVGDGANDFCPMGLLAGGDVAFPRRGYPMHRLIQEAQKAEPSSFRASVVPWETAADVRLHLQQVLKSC
# Lipid droplet: hepatic lipid droplet formation modulation. hit rate 0.4% among 240,000. AML12 mouse hepatocytes, oleate lipid droplets, BODIPY imaging. inhibition, % at 6.5 µM;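 active means lipid droplet intensity inhibited by at least 50%, with more than 500 cells counted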
#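 Material – AML12 mouse liver cells · Also added – oleate loading, 100 µM · Compound dosing – 6.5 µM single-point dosing · Times – overnight treatment with compound plus oleate · Measured by – fluorescence imaging, 20x objective, two fields per well · Read-out – percent inhibition of filter-corrected integrated lipid droplet intensity per well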
# CHT allo act: human CHT allosteric activation. AID 488977. Q9GZV3. hit rate 0.49% among 310,000. CHT-expressing cells, membrane potential dye, choline EC20; stronger effect = higher value; LV-AA mutant CHT in HEK293 cells. B-score at 10 µM;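 active means initial fluorescence not abnormally high and integrated response B-score, plate-corrected, over 3 SD above library mean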
# * marks the source's active call; other numbers are inactive results; i = inactive; . = not tested or not shown. An excerpt weighted towards active compounds, which were near 4.9% of everything screened.
SMILES,HSF1 inh,HSF1 activator,CHT inh,PHOSPHO1 inh,Lipid droplet,CHT allo act
CN(C)/C=C/C(=O)c1ccncc1,13,23,i,8,-35,i
O=c1c2cc(Cl)ccc2oc2nc3n(c(=O)c12)CCCS3,2,-22,i,30,.,i
Cn1ccnc1SCC(=O)c1cc2ccccc2o1,16,7,i,91*,.,i
COC(=O)c1ccc(N2CCN(C(C)=O)CC2)c(NC(=O)COc2ccccc2C)c1,-64*,-72,i,51,8,i
COc1ccc(C(=O)N/N=C/c2sc(=O)n(Cc3cccc(C(=O)O)c3)c2Cl)cc1,-4,-1,i,37,2,i
S=C(NCc1ccccc1)Nc1cccc(Cl)c1,.,.,i,-5,16,i
CCN1CCN(c2nc(C)nc3c2sc(=S)n3C)CC1,.,.,.,60*,12,.
CCCn1cnc2cc(NC(=O)c3ccco3)ccc21,4,32,i,63*,3,i
O=C(CSc1nnc(-c2ccccc2)o1)NC1CCCC1,13,30,i,.,.,i
O=C(Nc1cccc(NC(=O)c2ccccc2Cl)c1)c1ccc([N+](=O)[O-])o1,55,97*,i,24,2,i
CCc1ccc(OCC(=O)N(CC)CC)cc1,-4,23,i,27,4,i
C/C(=C\c1ccccc1)CN1CCN(C)CC1,1,6,i,15,-8,i
CC1Cc2ccccc2N1C(=O)CSc1ncccc1C(=O)O (configuration not stated),-78*,-81,i,14,.,i
O=C(/C=C/c1ccccc1)c1ccc2c(c1)OCO2,14,10,i,16,6,i
COc1ccc(NC(=O)CSc2nnc(C)c(=O)n2N)cc1,-6,2,i,38,8,i
Cc1cc(C)n(CC(=O)N/N=C/c2ccccn2)n1,-4,-1,i,-2,2,i
Cc1nn(CC(=O)N2CCc3ccccc3C2)c(C)c1Cl,-5,-30,i,48,0,i
Cc1cccc(CS(=O)(=O)c2ncc(Cl)c(C(=O)NCc3ccccc3)n2)c1,346,327*,i,12,4,i
Cc1cc(C2C(C#N)=C(N)OC3=C2C(=O)CCC3)c(C)s1 (configuration not stated),1,1,i,2,21,i
COC(=O)c1nn(-c2ccccc2)c(Cl)c1/C=N/OCc1ccc(C)cc1,17,38,i,18,.,i
CCOc1cc(/C=N/NC(=O)CN2CCCCC2)ccc1OCc1ccc(Cl)cc1,37,58*,i,-1,24,i
O=C(CS(=O)c1ccc(C(F)(F)F)cc1[N+](=O)[O-])Oc1ccc(Cl)cc1 (configuration not stated),65,73*,i,20,.,i
CSc1nc(-c2ccc(C)cc2)nc(C(Cl)Cl)n1,28,37,i,11,.,i
CSc1nncc(/C(C)=N\Nc2ccccc2C)n1,7,24,i,95*,-3,i
C=CC[n+]1c(-c2ccc(C)cc2)csc1Nc1ccc(NC(C)=O)cc1,.,.,.,15,-20,.
SMILES,HSF1 inh,HSF1 activator,CHT inh,PHOSPHO1 inh,Lipid droplet,CHT allo act
O=C(N=Nc1c(O)n(Cc2ccccc2)c2ccccc12)c1ccc(O)cc1,51,62*,i,-24,-6,i
O=C(O)c1ccc(Cl)c2c1C1C=CCC1C(c1ccccn1)N2 (configuration not stated),0,-6,i,83*,.,i
O=[N+]([O-])c1nn(-c2ccc(Cl)cc2)n(O)c1=NCc1ccccc1,11,14,i,2,8,i
O=[N+]([O-])c1ccccc1-c1cc(-c2cc(Cl)ccc2O)n[nH]1,33,21,i,-7,-6,i
COc1ccccc1NC(=O)c1ccc([N+](=O)[O-])o1,-86*,-88,i,.,.,i
COc1ccc(CCN(C)C2CC(=O)N(c3ccccc3)C2=O)cc1OC (configuration not stated),-3,15,i,24,-2,i
O=C(COC(=O)c1ccccc1NC(=O)c1ccccc1)c1ccc([N+](=O)[O-])cc1,15,40,i,-3,-7,6.4*
Cc1ccc(S(=O)(=O)Nc2ccccc2C(=O)N2CCCCCC2)cc1,1,10,i,15,-19,i
CCSc1nc(O)cc(=O)n1-c1ccc(OC)cc1,14,30,i,-1,.,i
Cn1c(N)c(C#N)c2c(c1=S)COC(C)(C)C2,0,22,i,64*,-3,i
C(=N\Nc1nc2ccccc2[nH]1)/c1ccc2c(c1)OCO2,444,492*,.,57,10,.
Cc1cccc(OCC(=O)Nc2ccc3c(c2)nc(CCN2CCCCC2)n3C)c1,84,84*,i,30,-11,i
CCOCCCNC(=O)c1ccc(Cn2c(=S)[nH]c3c([nH]c4ccc(OC)cc43)c2=O)cc1,2,-3,i,-13,1,i
c1ccc(-c2nnc(-c3ccccn3)nn2)nc1,18,25,i,.,.,i
COc1ccccc1Cn1c(=S)[nH]c2cc(C(=O)NCCCN3CCOCC3)ccc2c1=O,-7,16,i,20,-8,i
CCOC(=O)c1c(C)oc2c1cc(O)c1ccccc12,37,58*,i,-137,.,i
Cc1ccc2c(c1)C1CN(C)CCC1N2CC(=O)N(C)c1ccccc1 (configuration not stated),-9,-11,i,83*,.,i
NC(N)=NS(=O)(=O)c1ccc(N=C2C(=O)Nc3ccccc32)cc1,-8,15,i,25,0,i
COc1cc(/C=N/NC(=O)c2cc(C)oc2C)ccc1O,-61*,-70,i,-18,-11,i
COc1cc(NC(=O)c2ccccc2Cl)ccc1NC(=O)c1ccco1,55,71*,i,18,.,i
CC(=O)N1N=C(c2ccccc2)CC1c1ccccc1[N+](=O)[O-] (configuration not stated),76,109*,i,-6,-24,i
CCOC(=O)c1sc(NC(=O)CCN2CCC(C)CC2)c(C(=O)OCC)c1C,191,233*,i,-8,-9,i
Cc1ccc(OCc2ccc(C(=O)N3CCCC3)o2)cc1C,46,61*,i,2,-16,i

# Assay outcomes deposited in PubChem by several laboratories.
